Test results taken from ChEMBL document CHEMBL5058577, “EUbOPEN Chemogenomics Library 2 (Multiplex)” (2022).

System: HEK-293T
Assay: Multiplex assay against HEK293T
Type: toxicity, cell-based
Details: human
Procedure, shortened: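 On a CQ1 microscope at 37°C and 5% CO2, live cells were imaged after compound addition. They had been stained at seeding with Hoechst33342, BioTracker Green Microtubule Cytoskeleton Dye, MitoTracker Red and Annexin V Alexa Fluor 680. CellPathfinder machine-learning gating assigned cells to Hoechst high-intensity objects or normal cells, normal cells to healthy, pyknosed or fragmented nuclei, and pyknosed cells to mitotic or apoptotic. Tubulin, mitochondrial-mass and membrane-permeability phenotypes are per cents of healthy-nucleus cells.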

[1] = 12 h, 1 µM, compound concentration 1 uM, replicate 1
[2] = 12 h, 1 µM, compound concentration 1 uM, replicate 2
[3] = 12 h, 10 µM, compound concentration 10 uM, replicate 1
[4] = 12 h, 10 µM, compound concentration 10 uM, replicate 2
[5] = 24 h, 1 µM, compound concentration 1 uM, replicate 1
[6] = 24 h, 1 µM, compound concentration 1 uM, replicate 2
[7] = 24 h, 10 µM, compound concentration 10 uM, replicate 1
[8] = 24 h, 10 µM, compound concentration 10 uM, replicate 2
[9] = 48 h, 1 µM, compound concentration 1 uM, replicate 1
[10] = 48 h, 1 µM, compound concentration 1 uM, replicate 2
[11] = 48 h, 10 µM, compound concentration 10 uM, replicate 1
[12] = 48 h, 10 µM, compound concentration 10 uM, replicate 2

## O=C1[C@H](Cc2ccc(O)cc2)N2C(=O)CCN(C(=O)NCc3ccccc3)[C@H]2CN1Cc1cccc2ccccc12
[1]
  Population Apoptotic (%): 44%
  Population Fragmented Nuclei (%): 6%
  Population Healthy Nuclei (%): 80%
  Population Hoechst High Intensity Objects (%): 6%
  Population Membrane Permeable-Phenotype (%): 0%
  Population Mitochondria Different-Phenotype (%): 54%
  Population Mitotic Cells (%): 55%
  Population Normal (%): 93%
  Population Pyknosed Nuclei (%): 12%
  Population Tubulin-Different-Phenotype (%): 46%
  Total Cell Count: 374
[2]
  Population Apoptotic (%): 46%
  Population Fragmented Nuclei (%): 7%
  Population Healthy Nuclei (%): 78%
  Population Hoechst High Intensity Objects (%): 8%
  Population Mitochondria Different-Phenotype (%): 68%
  Population Mitotic Cells (%): 53%
  Population Normal (%): 91%
  Population Pyknosed Nuclei (%): 13%
  Population Tubulin-Different-Phenotype (%): 33%
  Total Cell Count: 259
[3]
  Population Apoptotic (%): 68%
  Population Fragmented Nuclei (%): 5%
  Population Healthy Nuclei (%): 74%
  Population Hoechst High Intensity Objects (%): 11%
  Population Membrane Permeable-Phenotype (%): 0%
  Population Mitochondria Different-Phenotype (%): 90%
  Population Mitotic Cells (%): 31%
  Population Normal (%): 88%
  Population Pyknosed Nuclei (%): 20%
  Population Tubulin-Different-Phenotype (%): 76%
  Total Cell Count: 340
[4]
  Population Apoptotic (%): 60%
  Population Healthy Nuclei (%): 82%
  Population Hoechst High Intensity Objects (%): 14%
  Population Mitochondria Different-Phenotype (%): 93%
  Population Mitotic Cells (%): 40%
  Population Normal (%): 85%
  Population Pyknosed Nuclei (%): 11%
  Population Tubulin-Different-Phenotype (%): 67%
  Total Cell Count: 257
[5]
  Population Apoptotic (%): 23%
  Population Fragmented Nuclei (%): 7%
  Population Healthy Nuclei (%): 80%
  Population Hoechst High Intensity Objects (%): 7%
  Population Membrane Permeable-Phenotype (%): 0%
  Population Mitochondria Different-Phenotype (%): 49%
  Population Mitotic Cells (%): 76%
  Population Normal (%): 92%
  Population Pyknosed Nuclei (%): 11%
  Population Tubulin-Different-Phenotype (%): 38%
  Total Cell Count: 470
[6]
  Population Apoptotic (%): 55%
  Population Fragmented Nuclei (%): 8%
  Population Healthy Nuclei (%): 77%
  Population Hoechst High Intensity Objects (%): 8%
  Population Mitochondria Different-Phenotype (%): 47%
  Population Mitotic Cells (%): 45%
  Population Normal (%): 91%
  Population Pyknosed Nuclei (%): 14%
  Population Tubulin-Different-Phenotype (%): 24%
  Total Cell Count: 305
[7]
  Population Apoptotic (%): 68%
  Population Fragmented Nuclei (%): 7%
  Population Healthy Nuclei (%): 75%
  Population Hoechst High Intensity Objects (%): 11%
  Population Membrane Permeable-Phenotype (%): 0%
  Population Mitochondria Different-Phenotype (%): 94%
  Population Mitotic Cells (%): 31%
  Population Normal (%): 88%
  Population Pyknosed Nuclei (%): 16%
  Population Tubulin-Different-Phenotype (%): 65%
  Total Cell Count: 278
[8]
  Population Apoptotic (%): 74%
  Population Fragmented Nuclei (%): 9%
  Population Healthy Nuclei (%): 77%
  Population Hoechst High Intensity Objects (%): 14%
  Population Mitochondria Different-Phenotype (%): 95%
  Population Mitotic Cells (%): 25%
  Population Normal (%): 85%
  Population Pyknosed Nuclei (%): 12%
  Population Tubulin-Different-Phenotype (%): 70%
  Total Cell Count: 249
[9]
  Population Apoptotic (%): 30%
  Population Fragmented Nuclei (%): 14%
  Population Healthy Nuclei (%): 78%
  Population Hoechst High Intensity Objects (%): 4%
  Population Membrane Permeable-Phenotype (%): 0%
  Population Mitochondria Different-Phenotype (%): 34%
  Population Mitotic Cells (%): 69%
  Population Normal (%): 95%
  Population Pyknosed Nuclei (%): 6%
  Population Tubulin-Different-Phenotype (%): 26%
  Total Cell Count: 730
[10]
  Population Apoptotic (%): 50%
  Population Fragmented Nuclei (%): 11%
  Population Healthy Nuclei (%): 81%
  Population Hoechst High Intensity Objects (%): 3%
  Population Mitochondria Different-Phenotype (%): 29%
  Population Mitotic Cells (%): 50%
  Population Normal (%): 96%
  Population Pyknosed Nuclei (%): 7%
  Population Tubulin-Different-Phenotype (%): 19%
  Total Cell Count: 472
[11]
  Population Apoptotic (%): 71%
  Population Fragmented Nuclei (%): 8%
  Population Healthy Nuclei (%): 79%
  Population Hoechst High Intensity Objects (%): 10%
  Population Membrane Permeable-Phenotype (%): 0%
  Population Mitochondria Different-Phenotype (%): 94%
  Population Mitotic Cells (%): 28%
  Population Normal (%): 89%
  Population Pyknosed Nuclei (%): 11%
  Population Tubulin-Different-Phenotype (%): 63%
  Total Cell Count: 297
[12]
  Population Apoptotic (%): 57%
  Population Fragmented Nuclei (%): 11%
  Population Healthy Nuclei (%): 73%
  Population Hoechst High Intensity Objects (%): 20%
  Population Mitochondria Different-Phenotype (%): 88%
  Population Mitotic Cells (%): 42%
  Population Normal (%): 79%
  Population Pyknosed Nuclei (%): 14%
  Population Tubulin-Different-Phenotype (%): 72%
  Total Cell Count: 232
